Results from ChEMBL document CHEMBL1143007, “Synthesis and evaluation of 4/5-hydroxy-2,3-diaryl(substituted)-cyclopent-2-en-1-ones as cis-restricted analogues of combretastatin A-4 as novel anticancer agents” (J Med Chem, 2007).
Converted amounts (≈) assume the structure as drawn.

Experiments:
[1] = Cytotoxicity against human ECV304 cells after 72 hrs by MTT assay; type: cell-based, ECV-304; settings: Homo sapiens, ECV-304, 72 h; read-out: IC50
Procedure, shortened: (§1)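 MTT assay. Cells seeded at 5000-10 000 per well and incubated at 37 °C in CO₂ with compound at 1-100 µg/mL in triplicate wells for 72 h, then MTT added. Absorbance read at 540 nm; % cytotoxicity = 100 × (1 − treated/control). IC50 obtained by nonlinear regression; NA means IC50 above 100 µg/mL.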

[2] = system: HT-29; experiment: Cytotoxicity against human HT29 cells after 72 hrs by MTT assay; type: cell-based; settings: Homo sapiens, HT-29, 72 h; read-out: IC50; procedure, shortened: as §1
[3] = system: L132; experiment: Cytotoxicity against human L132 cells after 72 hrs by MTT assay; type: cell-based; settings: Homo sapiens, L132, 72 h; read-out: IC50; procedure, shortened: as §1
[4] = system: MIA PaCa-2; experiment: Cytotoxicity against human MiaPaCa2 cells after 72 hrs by MTT assay; type: cell-based; settings: Homo sapiens, MIA PaCa-2, 72 h; read-out: IC50; procedure, shortened: as §1
[5] = system: HEK293; experiment: Cytotoxicity against human HEK293 cells after 72 hrs by MTT assay; type: cell-based; settings: Homo sapiens, HEK293, 72 h; read-out: IC50; procedure, shortened: as §1
[6] = system: DU-145; experiment: Cytotoxicity against human DU145 cells after 72 hrs by MTT assay; type: cell-based; settings: Homo sapiens, DU-145, 72 h; read-out: IC50; procedure, shortened: as §1
[7] = system: KB; experiment: Cytotoxicity against human KB cells after 72 hrs by MTT assay; type: cell-based; settings: Homo sapiens, KB, 72 h; read-out: IC50; procedure, shortened: as §1
[8] = Cytotoxicity against human Hep2 cells after 72 hrs by MTT assay; type: cell-based, HEp-2; settings: Homo sapiens, HEp-2, 72 h; read-out: IC50; procedure, shortened: as §1
[9] = Cytotoxicity against human PA1 cells after 72 hrs by MTT assay; type: cell-based, PA-1; settings: Homo sapiens, PA-1, 72 h; read-out: IC50; procedure, shortened: as §1

| Structure (SMILES) | IC50 [1] | IC50 [2] | IC50 [3] | IC50 [4] | IC50 [5] | IC50 [6] | IC50 [7] | IC50 [8] | IC50 [9] |
| --- | --- | --- | --- | --- | --- | --- | --- | --- | --- |
| COC(=O)c1cc(C2=C(c3cc(OC)c(OC)c(OC)c3)C(=O)CC2O[Si](C)(C)C(C)(C)C)ccc1OC (stereo not given) | > 100 µg/mL | > 100 µg/mL | > 100 µg/mL | > 100 µg/mL | > 100 µg/mL | > 100 µg/mL | > 100 µg/mL | > 100 µg/mL | > 100 µg/mL |
| COc1ccc(C2=C(c3cc(OC)c(OC)c(OC)c3)C(=O)CC2O)cc1O (stereo not given) | > 100 µg/mL | < 1 µg/mL | < 1 µg/mL | > 100 µg/mL | > 100 µg/mL | 8 µg/mL (≈ 20.7 µM) | < 1 µg/mL | < 1 µg/mL | < 1 µg/mL |
| COc1ccc(C2=C(c3cc(OC)c(OC)c(OC)c3)C(=O)CC2O[Si](C)(C)C(C)(C)C)cc1O (stereo not given) | 30 µg/mL (≈ 59.9 µM) | 38 µg/mL (≈ 75.9 µM) | < 1 µg/mL | 55 µg/mL (≈ 110 µM) | 42 µg/mL (≈ 83.9 µM) | 75 µg/mL (≈ 150 µM) | 6.5 µg/mL (≈ 13 µM) | 14.5 µg/mL (≈ 29 µM) | 14 µg/mL (≈ 28 µM) |
| C=CCOc1cc(C2=C(c3cc(OC)c(OC)c(OC)c3)/C(=N\O)C(O)C2)ccc1OC (stereo not given) | > 100 µg/mL | > 100 µg/mL | > 100 µg/mL | > 100 µg/mL | > 100 µg/mL | > 100 µg/mL | > 100 µg/mL | > 100 µg/mL | > 100 µg/mL |
| COc1ccc(C2=C(c3cc(OC)c(OC)c(OC)c3)/C(=N\O)C(O)C2)cc1OC(C)C (stereo not given) | 96 µg/mL (≈ 216 µM) | 69 µg/mL (≈ 156 µM) | 75 µg/mL (≈ 169 µM) | 98 µg/mL (≈ 221 µM) | 36.8 µg/mL (≈ 82.9 µM) | 81 µg/mL (≈ 183 µM) | 95 µg/mL (≈ 214 µM) | 40 µg/mL (≈ 90.2 µM) | 61 µg/mL (≈ 138 µM) |
| COc1ccc(C2=C(c3cc(OC)c(OC)c(OC)c3)C(=O)C(O)C2)cc1Cl (stereo not given) | 20 µg/mL (≈ 49.4 µM) | < 1 µg/mL | < 1 µg/mL | > 100 µg/mL | > 100 µg/mL | 40 µg/mL (≈ 98.8 µM) | 2.5 µg/mL (≈ 6.18 µM) | < 1 µg/mL | > 100 µg/mL |
| COc1cc(C2=C(c3cc(C)c(OC)c(C)c3)C(OC(C)=O)CC2=O)cc(OC)c1OC (stereo not given) | > 100 µg/mL | > 100 µg/mL | > 100 µg/mL | > 100 µg/mL | > 100 µg/mL | > 100 µg/mL | > 100 µg/mL | > 100 µg/mL | > 100 µg/mL |
| COc1ccc(C2=C(c3cc(OC)c(OC)c(OC)c3)C(=O)CC2O[Si](C)(C)C(C)(C)C)cc1 (stereo not given) | > 100 µg/mL | > 100 µg/mL | > 100 µg/mL | > 100 µg/mL | > 100 µg/mL | > 100 µg/mL | > 100 µg/mL | > 100 µg/mL | > 100 µg/mL |
| COc1ccc(C2=C(c3cc(OC)c(OC)c(OC)c3)C(=O)C(OC(C)=O)C2)cc1F (stereo not given) | 41 µg/mL (≈ 95.3 µM) | < 1 µg/mL | < 1 µg/mL | 39.5 µg/mL (≈ 91.8 µM) | 59 µg/mL (≈ 137 µM) | 16 µg/mL (≈ 37.2 µM) | 33 µg/mL (≈ 76.7 µM) | < 1 µg/mL | > 100 µg/mL |
| COc1ccc(C2=C(c3cc(OC)c(OC)c(OC)c3)CC(O[Si](C)(C)C(C)(C)C)C2=O)cc1[N+](=O)[O-] (stereo not given) | > 100 µg/mL | > 100 µg/mL | > 100 µg/mL | > 100 µg/mL | > 100 µg/mL | > 100 µg/mL | > 100 µg/mL | > 100 µg/mL | > 100 µg/mL |
